Only some compounds are listed: those with a hit (about 3.5% of all), similar ones and a draw of the others.
MrgX1 agonist: human MrgX1 receptor agonism, primary screen. MrgX1-HEK293 cells, Fluo-4 calcium fluorescence, agonist mode; active compounds read high. Q96LB2. 310,000 tested, 0.44% active. AID 588627. B-score at 10 µM;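 active means calcium response B-score plate-corrected fluorescence ratio at least 3 library SD, with starting fluorescence B-score inside 5 SD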
Target sequence (Q96LB2 whole entry, looked up): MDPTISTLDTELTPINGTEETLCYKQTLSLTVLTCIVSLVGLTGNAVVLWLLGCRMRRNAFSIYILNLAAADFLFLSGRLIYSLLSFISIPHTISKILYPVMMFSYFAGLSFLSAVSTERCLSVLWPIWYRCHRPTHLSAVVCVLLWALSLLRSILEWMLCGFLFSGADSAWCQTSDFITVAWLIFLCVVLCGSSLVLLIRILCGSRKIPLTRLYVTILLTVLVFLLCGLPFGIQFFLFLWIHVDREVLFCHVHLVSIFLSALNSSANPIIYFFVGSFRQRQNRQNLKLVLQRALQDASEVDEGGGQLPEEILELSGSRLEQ
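Assay system: stable human MrgX1 HEK293 cell line. Quantity: 15,000 cells per well. Schedule: cells plated overnight, dye loaded 0.5 h 37 °C, 0.5 h room temperature. Detection: Fluo-4 NW calcium-flux fluorescence, kinetic read. Read-out basis: peak-minus-minimum fluorescence over baseline, converted to B scores. Control set: positive and negative control wells on each plate.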
MrgX1 allo act: allosterically activates human MrgX1 receptor signaling; MrgX1-HEK293, Fluo-4 calcium flux, FDSS; active compounds read high; 310,000 tested, 0.63% active; Q96LB2; B-score at 10 µM; AID 588675;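 active means plate-corrected calcium response at least 3 library SD above typical, normal starting fluorescence, not activating the receptor alone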;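 further: compound read alongside a low EC10 to EC30 dose of BAM8-22 agonist; peak minus trough fluorescence over baseline measured at the second addition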
RGS4 block: inhibitors of human RGS4; HEK293 M3R/RGS4 inducible, Fluo-4 calcium flux; active compounds read high; triggered by carbachol at its EC20; B-score at 10 µM; 310,000 tested, 0.45% active; AID 463165;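 active means B-score, a plate-corrected calcium signal, over three deviations above library mean, with baseline fluorescence within five deviations of library mean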;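 further: RGS4 expression induced by doxycycline in cells with stable M3 receptor; B-score is computed from the integrated fluorescence ratio over baseline after carbachol; higher B-score means a larger calcium signal and so more RGS4 inhibition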
Target sequence (P49798 whole entry, looked up): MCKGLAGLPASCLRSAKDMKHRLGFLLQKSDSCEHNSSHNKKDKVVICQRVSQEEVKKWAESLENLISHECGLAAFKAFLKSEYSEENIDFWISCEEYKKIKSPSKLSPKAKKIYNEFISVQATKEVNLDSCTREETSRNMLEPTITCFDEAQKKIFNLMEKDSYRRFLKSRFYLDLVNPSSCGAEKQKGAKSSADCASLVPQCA
RGS4 pot: potentiators or activators of RGS4. B-score at 10 µM. HEK293 M3R/inducible RGS4, carbachol calcium flux Fluo4; active compounds read low. AID 463111. 310,000 tested, 0.92% active;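 active means B-score of the integrated calcium signal more than 4 SD below the library mean, with starting fluorescence not abnormally high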;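 further: negative B-score means reduced calcium response which marks RGS4 activation or potentiation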
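Assay system: Inducible-RGS4 HEK293 cells carrying M3 receptor | Schedule: Compound preincubation 20 min at room temperature before agonist | Signal: Kinetic calcium fluorescence imaging with Fluo4-AM dye, 2 µM | Read-out basis: B score from integrated fluorescence ratio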
MrgX1 antag: human MrgX1 receptor antagonism, primary screen. AID 588676. 310,000 tested, 1.3% active. B-score at 10 µM. Q96LB2. MRGX1-HEK293 calcium flux, Fluo-4, BAM8-22 antagonism; active compounds read low;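 active means calcium-response B-score plate-corrected more than 3 library SD below zero, starting fluorescence within 5 deviations, no agonist response on first addition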;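 further: peak minus trough fluorescence over baseline after final BAM8-22 challenge near maximal dose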
MrgX1 ant reconf: confirmation of human MrgX1 receptor antagonists. shares compounds with MrgX1 antag. AID 602420. MrgX1-HEK293, BAM8-22 calcium flux, Fluo-4; active compounds read low. remaining BAM8-22 calcium response % of control (active compounds read low), % at 10 µM. 2,300 tested, 19% active;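 active means remaining agonist calcium response no higher than 100% minus 3 SD of agonist-only control wells, with starting fluorescence near control levels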;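 further: agonist BAM8-22 given at a near maximal EC90 to ECmax level; peak minus minimum fluorescence divided by baseline after agonist addition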
HEK293 Ca flux: counter-screen for MrgX1 antagonists: effect in parental HEK293 cells. shares compounds with MrgX1 antag. Fluo-4 calcium fluorescence, FDSS. fluorescence ratio F(max-min)/F0 at 10 µM. 4,000 tested, 2% active. AID 624111;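 active means duplicate-averaged calcium fluorescence ratio at least three times the standard deviation of buffer wells, a nonspecific response in parental cells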
HEK293 Ca counter: counter-screen for MrgX1 allosteric activators: effect in parental HEK293 cells; shares compounds with MrgX1 antag; parental HEK293 calcium flux, Fluo-4 fluorescence ratio; active compounds read high; fluorescence ratio F(max-min)/F0 at 10 µM; 4,000 tested, 0.4% active;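 active means calcium fluorescence ratio, averaged over duplicates, at least 3 SD of the buffer-well ratio, meaning a nonspecific response in receptor-free cells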;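 further: untransfected parental HEK293 lacking MrgX1 used as counterscreen for MrgX1 allosteric activators; fluorescence change taken during the second addition on a kinetic imager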
HEK293 Ca cntr2: activity in parental HEK293 cells lacking MrgX1 receptor; shares compounds with MrgX1 antag; Fluo-4 calcium fluorescence (FDSS); active compounds read high; fluorescence ratio F(max-min)/F0 at 10 µM; 4,000 tested, 8.7% active; AID 624115;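 active means calcium fluorescence ratio at least three times the spread of buffer wells, meaning a non-specific response in parental cells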
A number is an active result.

For O=C(NCCN1CCN(C(=O)Nc2ccccc2)CC1)Nc1ccccc1 the results were MrgX1 agonist inactive, MrgX1 allo act inactive, RGS4 block inactive, RGS4 pot inactive, MrgX1 antag -6.1, MrgX1 ant reconf inactive, HEK293 Ca flux inactive, HEK293 Ca counter inactive and HEK293 Ca cntr2 inactive.
For Cc1occc1C(=O)Nc1cnn(CCCC(=O)O)c1 the results were MrgX1 agonist inactive, MrgX1 allo act inactive, RGS4 block inactive, RGS4 pot inactive, MrgX1 antag -4.9, MrgX1 ant reconf inactive, HEK293 Ca flux inactive, HEK293 Ca counter inactive and HEK293 Ca cntr2 inactive.
Screening COCCC(=O)N1CCC(Oc2ccc(C(=O)N3CCC(N(C)C)C3)cc2)CC1 (stereo not drawn) returned MrgX1 agonist inactive, MrgX1 allo act inactive, RGS4 block inactive, RGS4 pot inactive and MrgX1 antag inactive.
CCCCCCCCCCOC(=O)Cn1c(COc2ccccc2)[n+](C)c2ccccc21 was read as MrgX1 agonist inactive, MrgX1 allo act inactive, RGS4 block inactive, RGS4 pot -9.3, MrgX1 antag -10, MrgX1 ant reconf inactive, HEK293 Ca flux inactive, HEK293 Ca counter inactive and HEK293 Ca cntr2 inactive.
For Cc1c(OCC(=O)N2C[C@H]3C[C@@H](C2)c2cccc(=O)n2C3)ccc2c3c(c(=O)oc12)CCC3 the results were MrgX1 agonist inactive, MrgX1 allo act inactive, RGS4 block inactive, RGS4 pot inactive and MrgX1 antag inactive.
For N#C/C(=C\c1ccc[nH]1)Sc1nc2ccccc2s1 the results were MrgX1 agonist inactive, MrgX1 allo act inactive, RGS4 block inactive, RGS4 pot inactive and MrgX1 antag inactive.
NS(=O)(=O)c1ccc(NC(=S)NCCc2ccccc2)cc1 was read as MrgX1 agonist inactive, MrgX1 allo act inactive, RGS4 block inactive, RGS4 pot inactive and MrgX1 antag inactive.
Screening Cc1cccc(C)c1NC(=S)N(CCCN1CCOCC1)Cc1cccnc1 returned MrgX1 agonist inactive, MrgX1 allo act inactive, RGS4 block inactive, RGS4 pot inactive, MrgX1 antag -4.9, MrgX1 ant reconf inactive, HEK293 Ca flux inactive, HEK293 Ca counter inactive and HEK293 Ca cntr2 inactive.
For Cc1cccc(CC2CC(=O)N(c3ccc(C)cc3Br)C2=O)c1 (stereo not drawn) the results were MrgX1 agonist inactive, MrgX1 allo act inactive, RGS4 block inactive, RGS4 pot inactive and MrgX1 antag inactive.
Screening COc1ccc(Nc2nc(N)nc(CSc3nccn3C)n2)cc1 returned MrgX1 agonist inactive, MrgX1 allo act inactive, RGS4 block inactive, RGS4 pot inactive, MrgX1 antag -4.88, MrgX1 ant reconf inactive, HEK293 Ca flux inactive, HEK293 Ca counter inactive and HEK293 Ca cntr2 inactive.
`CCN(Cc1ccccc1)S(=O)(=O)c1ccc(C(=O)N(CCCN(C)C)c2nc3cc(C)cc(C)c3s2)cc1` gave MrgX1 agonist inactive, MrgX1 allo act inactive, RGS4 block inactive, RGS4 pot inactive and MrgX1 antag inactive.
For NNc1ccc(Cc2ccc(Cl)cc2Cl)nn1 the results were MrgX1 agonist inactive, MrgX1 allo act inactive, RGS4 block inactive, RGS4 pot inactive and MrgX1 antag inactive.
For CCc1ccc(NC(=O)c2cnc(N3CCN(c4ccccn4)CC3)c3ccccc23)cc1 the results were MrgX1 agonist inactive, MrgX1 allo act inactive, RGS4 block inactive, RGS4 pot -7.2, MrgX1 antag -7.1, MrgX1 ant reconf 60%, HEK293 Ca flux inactive, HEK293 Ca counter inactive and HEK293 Ca cntr2 inactive.
Screening Cc1nc(NS(=O)(=O)c2ccccc2)sc1C(C)(C)C returned MrgX1 agonist inactive, MrgX1 allo act inactive, RGS4 block inactive, RGS4 pot inactive and MrgX1 antag inactive.

Screening data from PubChem.
